Measurements as given in PubChem BioAssay AID2727 (Broad Institute, 2010).
Some of the results follow. Values without a mark were called inactive. Activity calls are given as the source filed them.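 Rule for the calls: active = inhibition above about 80% in every replicate, not just on average (limit read from the data); inconclusive = at least half of replicates past the limit, but not all; inactive = fewer than half of replicates past the limit.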

Experiment: luminescence decrease in constitutive quorum sensing strain – strain BB721, luminescence readout, counter-screen for LuxS inhibitor project, confirmation (AID 2727)
Conditions: Vibrio harveyi BB721 luminescence, 9 h; at 7.5 µM; stronger effect = higher value
Summary of the method: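 assay system = Vibrio harveyi BB721, quorum sensing constitutively active | read-out = luminescence reduction | buffer or medium = AB (autoinducer bioassay) growth medium | times = 9 h exposure at 30 °C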

SMILES | inhibition
O=C(COC(=O)C1CCCCC1)Nc1ccc([N+](=O)[O-])cc1 | 93.7% (active)
Cc1ccc(Oc2cnn(-c3ccccc3)c(=O)c2Br)cc1 | 99.2% (active)
Cc1ccccc1NC(=O)CCOc1ccccc1 | 90.7% (active)
O=S(=O)(Nc1cccc(Oc2ccc(Cl)cc2)n1)c1ccc(F)cc1 | 99.6% (active)
Cc1ccc(NS(=O)(=O)c2ccc3c(c2)NC(=O)CO3)cc1 | 92% (active)
CC(C)(C)c1ccc(OC2=CS(=O)(=O)c3ccccc32)cc1 | 92.5% (active)
O=C(Nc1ccc(F)c(Cl)c1)C1CCN(S(=O)(=O)c2cccnc2)CC1 | 97.7% (active)
Cc1cccc(CSc2ccc(-c3cccs3)nn2)c1 | 94.7% (active)
O=C(COc1ncnc2ccccc12)NC(=O)NCc1ccccc1 | 95.7% (active)
COC(=O)C1CCN(C(=O)c2ccc3oc(Cc4ccc(Cl)cc4)nc3c2)CC1 | 95.6% (active)
CN(Cc1cnccn1)C(=O)c1cc(COc2cccc(C(F)(F)F)c2)on1 | 96% (active)
O=C(/C=C/c1ccc2c(c1)OCO2)NCc1ccc(F)cc1 | 94% (active)
Cc1cc(C(=O)OCC(=O)Nc2ccc(F)c(F)c2)c(C)o1 | 97.5% (active)
CC(CNc1ccc([N+](=O)[O-])cc1)NC(=O)c1ccccc1Br (stereo not drawn) | -4.57%
Cc1ccsc1C(=O)OCC(=O)c1cc2ccccc2o1 | 95.1% (active)
O=C(CCC(=O)c1cccs1)Nc1nc2ccccc2s1 | 97.5% (active)
COC(=O)c1ccc(SCc2ccccc2)nc1 | 96.4% (active)

SMILES | inhibition
O=C1COc2ccc(S(=O)(=O)Nc3ccc(OC(F)(F)F)cc3)cc2N1 | 96.7% (active)
Cc1ccc(NC(=O)C2CC2c2ccccc2)cc1 (stereo not drawn) | 94.8% (active)
CCOC(=O)c1nn(-c2cccc(C)c2)cc1C(=O)c1ccccc1 | 87.7% (active)
COc1cccc(NC(=O)NCc2ccc(F)cc2)c1 | 94.6% (active)
Cc1ccc(Cc2nc(-c3cccc(C)c3)no2)cc1 | 92.5% (active)
Cc1ccccc1C(=O)Nc1ccc(N2CCCCCC2)cc1 | 91.4% (active)
O=C(c1cc(-c2cccc(O)c2)on1)N1CCc2ccccc2C1 | 93.6% (active)
O=C(Cn1cnc2ccccc2c1=O)Nc1cccc(S(=O)(=O)N2CCCCC2)c1 | 85.6% (active)
Cc1cc(CN(C)C(=O)c2cc(COc3ccc(C)c(C)c3)on2)n[nH]1 | 96% (active)
CCOc1ccc(/C=N/NC(N)=S)cc1 | 92.7% (active)
S=C(NCc1ccc(Cl)cc1)NC1CCCCC1 | 94.1% (active)
COc1ccc(/C(N)=N/OC(=O)Cc2ccccc2)cc1 | 93.6% (active)
O=C(/C=C/c1ccc2c(c1)OCCO2)c1ccc(O)cc1 | 93.3% (active)
N/C(=N\OC(=O)CCc1ccccc1)c1cccnc1 | 91.1% (active)
Cc1nn(CC(=O)Nc2ccc(F)cc2)c(=O)c2ccccc12 | 98.5% (active)
CC(=O)c1cccc(OCc2cc(C(=O)NC(C)Cc3cccnc3)no2)c1 (stereo not drawn) | 92.4% (active)
